ChEMBL document CHEMBL2346582, “Guanidino anthrathiophenediones as G-quadruplex binders: uptake, intracellular localization, and anti-Harvey-Ras gene activity in bladder cancer cells” (J Med Chem, 2013)
Calls of active or inactive are those of the source. No cut-off for these calls is given here.

Experiments:
Homo sapiens [1] = species on record: Homo sapiens; assay: Thermal stabilization of human HRAS2 G-quadruplex FAM-CGGGGCGGGGCGGGGGCGGGGGCG-TAMRA DNA assessed as as change in melting temperature at 1:1 DNA:ligand ratio by FRET assay
Outline: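 FRET melting in 50 mM Tris-HCl pH 7.4 with an equimolar ligand:quadruplex ratio (r = 1). Conditions: NRAS RNA and hras-2 in 10 mM KCl; hras-1 in 100 mM KCl, with ΔTM taken from its second transition. Ramp 1 °C/min from 20 to 95 °C after 5 min equilibration. TM and ΔTM (±0.5 K) versus ligand-free quadruplex.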

NIH3T3 [2] = assay: Cellular uptake in mouse NIH/3T3 cells after 4 hrs by FACS flow cytometric analysis in presence of cytochalasin D; assay type: ADME, cell-based; details: nih3t3, 4 h
NIH3T3 [3] = assay: Cellular uptake in mouse NIH/3T3 cells after 4 hrs by FACS flow cytometric analysis in presence of dynasore; assay type: ADME, cell-based; details: nih3t3, 4 h
T-24 [4] = assay: Cellular uptake in human T24 cells after 4 hrs by FACS flow cytometric analysis in presence of dynasore; assay type: ADME, cell-based; details: t-24, 4 h
Outline: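 T24 cells pretreated 30 min with 80 μM dynasore, then exposed to 5 μM ligand for 4 h. Analysed by flow cytometry (488 nm laser, FL3 680 nm channel), at least 10,000 cells.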

NIH3T3 [5] = assay: Cellular uptake in mouse NIH/3T3 cells at 0.5 to 10 uM after 10 mins to 8 hrs by flow cytometric analysis; assay type: ADME, cell-based; details: nih3t3, 10 µM
Outline: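 Flow cytometric uptake of 10 μM ligand over time (15 min, 1, 2, 6, 8 h; T24, and up to 8 h in NIH 3T3 and 293). Cells plated at 5 × 10^4 per well the day before. Ligand fluorescence detected in FL3 (680 nm), at least 10,000 cells acquired.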

Salmonidae = assay: Thermal stabilization of salmon sperm duplex DNA assessed as melting temperature by FRET assay
[6] = Binding affinity to human HRAS2 G-quadruplex FAM-CGGGGCGGGGCGGGGGCGGGGGCG-TAMRA DNA assessed as quenching of fluorescence emission by FRET titration assay
Outline: (§1)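 FRET titration of 200 nM oligonucleotide dual-labelled at its ends with carboxyfluorescein (donor) and tetramethylrhodamine (acceptor), in 50 mM Tris-HCl with KCl (100 mM for htelo and hras-1, 10 mM for KRAS and hras-2). Ligand binding quenches the emission, mainly the acceptor at 580 nm. The fraction of filled sites was fitted to the Hill equation to give apparent KD and the Hill coefficient.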

Homo sapiens [7] = species on record: Homo sapiens; assay: Thermal stabilization of human HRAS1 G-quadruplex FAM-TCGGGTTGCGGGCGCAGGGCACGGGCG-TAMRA DNA assessed as change in melting temperature at 1:5 DNA:ligand ratio by FRET assay
Outline: (§2)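 FRET melting of 200 nM dual-labelled quadruplex in 50 mM Tris-HCl with KCl (100 mM for htelo and hras-1, 10 mM for KRAS and hras-2). Ligand at r = 5 ([ligand]/[quadruplex]; hras-2 tabulated at r = 4). Samples held 5 min at 20 °C, then heated 1 °C/min to 95 °C. ΔTM is the TM with ligand minus TM without ligand (±0.5 K). For hras-1 both biphasic transitions are given.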

[8] = Binding affinity to human HRAS1 G-quadruplex FAM-TCGGGTTGCGGGCGCAGGGCACGGGCG-TAMRA DNA assessed as quenching of fluorescence emission by FRET titration assay; outline: as §1
Mus musculus = species on record: Mus musculus; assay: Thermal stabilization of mouse KRAS G-quadruplex FAM-GCGGGAGGGAGGGAAGGAGGGAGGGAGGGAG-TAMRA DNA assessed as change in melting temperature at 1:5 DNA:ligand ratio by FRET assay; outline: as §2
[9] = Binding affinity to mouse KRAS G-quadruplex FAM-GCGGGAGGGAGGGAAGGAGGGAGGGAGGGAG-TAMRA DNA assessed as quenching of fluorescence emission by FRET titration assay; outline: as §1
Homo sapiens [10] = species on record: Homo sapiens; assay: Thermal stabilization of human telomeric G-quadruplex FAM-TTAGGGTTAGGGTTAGGGTTAGGG-TAMRA DNA assessed as change in melting temperature at 1:5 DNA:ligand ratio by FRET assay; outline: as §2
T-24 [11] = assay: Binding affinity to wild type HRAS quadruplex DNA in human T24 cells assessed as reduction in gene expression compound treated for 24 hrs prior to transfection measured 72 hrs post transfection by dual-luciferase reporter gene assay relative to control; assay type: cell-based
T-24 [12] = assay: Induction of apoptosis in human T24 cells by caspase 3/7 assay; assay type: functional, cell-based
T-24 [13] = assay: Antiproliferative activity against human T24 cells by trypan blue assay; assay type: functional, cell-based
T-24 [14] = assay: Cell cycle arrest in human T24 cells assessed as accumulation at G2/M phase at 10 uM after 48 to 72 hrs by FACS analysis relative to control; assay type: functional
Outline: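 T24 cells treated with 10 μM ligand for 48 or 72 h. Fixed 1 h at 4 °C in 70% ethanol, then stained with propidium iodide 0.05 mg/mL plus RNase A 0.1 mg/mL for 30 min at room temperature. Analysed by FACS (FL2). Phase percentages compared with control by t-test (p < 0.05).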

NIH3T3 [15] = assay: Cytotoxicity against mouse NIH/3T3 cells at 1 to 30 uM after 72 hrs by resazurin assay; assay type: cell-based; details: NIH3T3, 72 h
Outline: (§3)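 Cells seeded at 3000 per well the day before treatment, grown in DMEM with 10% FBS. Ligand added at 1, 2.5, 5, 10, 20, 30 μM for 72 h. Viability measured by resazurin and expressed as % of untreated cells; mean of three independent measurements. IC50 is the concentration reducing proliferation by 50%.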

T-24 [16] = assay: Cytotoxicity against human T24 cells expressing mutant HRAS at 1 to 30 uM after 72 hrs by resazurin assay; assay type: functional, cell-based; details: T-24, 72 h; outline: as §3
T-24 [17] = assay: Binding affinity to HRAS G-quadruplex DNA in human T24 cells assessed as reduction in p21HRAS level at 5 uM after 72 hrs by immunoblotting analysis relative to control; assay type: cell-based; set-up: scale not given: the % may be the effect or the level left
Outline: (§4)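 T24 cells treated with 5 μM ligand for 48 or 72 h. Lysates (30 μg) run on 12% SDS-PAGE and immunoblotted with monoclonal anti-HRAS and β-actin antibodies, with HRP detection. HRAS level = (p21HRAS/β-actin treated)/(p21HRAS/β-actin untreated) × 100.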

T-24 [18] = assay: Binding affinity to HRAS G-quadruplex DNA in human T24 cells assessed as reduction in p21HRAS level at 5 uM after 72 hrs by immunoblotting analysis relative to control
T-24 [19] = assay: Cellular uptake in human T24 cells at 4 degC by FACS flow cytometric analysis; assay type: ADME, cell-based
Outline: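 T24 cells incubated with ligand at 4 °C or 37 °C. Intracellular ligand fluorescence measured by flow cytometry in the FL3 (680 nm) channel.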

T-24 [20] = assay: Binding affinity to HRAS G-quadruplex DNA in human T24 cells assessed as reduction in p21HRAS level at 5 uM after 48 hrs by immunoblotting analysis; assay type: cell-based; outline: as §4
T-24 [21] = assay: Binding affinity to HRAS G-quadruplex DNA in human T24 cells assessed as reduction in p21HRAS level at 5 uM by immunoblotting analysis relative to control

Row | SMILES | deltaTm (Homo sapiens [1]) [K] | Drug uptake (NIH3T3 [2]) | Drug uptake (NIH3T3 [3]) | Drug uptake (T-24 [4]) | Drug uptake (NIH3T3 [5]) | Activity (Salmonidae) | Kd [6] [nM] | deltaTm (Homo sapiens [7]) [K] | Kd [8] [nM] | deltaTm (Mus musculus) [K] | Kd [9] [nM] | deltaTm (Homo sapiens [10]) [K] | Activity (T-24 [11]) | Activity (T-24 [12]) | Activity (T-24 [13]) | Activity (T-24 [14]) [%] | IC50 (NIH3T3 [15]) [nM] | IC50 (T-24 [16]) [nM] | Activity (T-24 [17]) [%] | Activity (T-24 [18]) | further results
1 | N=C(N)NCCCNc1c2c(c(NCCNC(=N)N)c3sccc13)C(=O)c1ccccc1C2=O | 3 | Active | Active | Not Active | Active | Active | 280 | 16 | 280 | 28 | 230 | 23 | Dose-dependent effect | inactive | inactive | 12 | 20000 | 6500 | 20 | Active | –
2 | N=C(N)NCCCCNc1c2c(c(NCCCCNC(=N)N)c3sccc13)C(=O)c1ccccc1C2=O | 7 | Active | – | Active | Active | Active | 280 | 20 | 210 | 35 | 270 | 34 | Dose-dependent effect | inactive | inactive | 12 | > 30000 | 19100 | 20 | – | Drug uptake (T-24 [19]): Active; Activity (T-24 [20]): Active; Activity (T-24 [21]): Active
3 | N=C(N)NCCCNc1c2c(c(NCCCNC(=N)N)c3sccc13)C(=O)c1ccccc1C2=O | 3 | Active | – | Active | Active | Active | 230 | 19 | 300 | 33 | 180 | 21 | Dose-dependent effect | inactive | inactive | 12 | > 30000 | 19500 | 20 | – | –
4 | N=C(N)NCCNc1c2c(c(NCCNC(=N)N)c3sccc13)C(=O)c1ccccc1C2=O | 3 | Active | Active | Not Active | Active | Active | 270 | 12 | 340 | 15 | 250 | 14 | Dose-dependent effect | inactive | inactive | 12 | 20000 | 4400 | 20 | – | Drug uptake (T-24 [19]): Active; Activity (T-24 [20]): Active; Activity (T-24 [21]): Active
5 | N=C(N)NCCCNc1c2c(c(NCCNC(=N)N)c3ccsc13)C(=O)c1ccccc1C2=O | 4 | Active | – | Active | Active | Active | 370 | 13 | 360 | 27 | 210 | 21 | Dose-dependent effect | inactive | inactive | 12 | > 30000 | 7900 | 20 | Active | –
